This note sets out measurements from PubChem BioAssay AID449755 (Broad Institute, 2010).

Inconclusive results are not listed. Calls of active or inactive are those of the source.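 How the source made its calls: active means compounds raising caspase signal whose fitted AC50 is at most ten times the top tested dose; inconclusive means flat fit with 30 to 70% activity, or failed fit; inactive means the rest.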

The subject of this test is HMC 1-8 low-A1 cells, caspase-3/7 luminescence, 3 h. In words: caspase activation in low-A1 HMC 1-8 cells, dose response, counter-screen for A1 inhibitor project, cell-based, caspase luminescence (AID 449755). In outline:
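Material: HMC 1-8 human cancer cells with low A1 expression / Amount: 2500 cells/well / Medium: RPMI-1640, 10% FBS / Dosing: compound delivered by pin transfer / Times: compound 3 h at 37 °C, detection 1 h RT / Detection: caspase-3/7 DEVD luminescence / Evaluation: caspase activation as non-A1 counterscreen signal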
Consider `Cc1ccc(C(=O)COC(=O)c2ccc3c(c2)C(=O)N(c2cccc4ncccc24)C3=O)cc1`, for which the AC50 was 24.3 µM.

As to `O=C(Oc1cccc(/C=N/Nc2nc(Nc3ccccc3)nc(N3CCOCC3)n2)c1)c1ccco1`, the AC50 was > 35 µM (inactive).

`C=C1/C=C(\C)[C@](C)(O)C[C@H](O)CC(=O)[C@H](O)[C@@H](O)[C@H](C)C[C@H](C)OC(=O)/C(C)=C/CC/C=C/[C@@H]2O[C@H]2C[C@H](C)C1`: the AC50 is > 35 µM (inactive).

`O=C(Nc1ccc([N+](=O)[O-])cc1)c1nc[nH]c1C(=O)NC1CCCCC1`: the AC50 was > 35 µM (inactive).

Turning to `Cc1ccc(C=C2C(Cl)=C(Cl)C(Cl)=C2Cl)cc1`, the AC50 is 12.9 µM.

`CCOC(=O)c1ccc(-c2ccc(/C=N/NC(=O)CN(c3cccc(C)c3)S(C)(=O)=O)o2)cc1`: the AC50 was > 35 µM (inactive).

For `COc1cc(NC(=O)c2ccccc2)c(OC)cc1NC(=O)Cc1ccc(Br)cc1`, the AC50 is > 35 µM (inactive).

As to `CCOC(=O)/C=c1\s/c(=C\c2ccc(C(=O)OC)cc2)c(=O)n1CC(=O)Nc1ccccc1`, the AC50 is > 35 µM (inactive).

With `COc1ccc(C=C2C=C(C(C)(C)C)C(=O)C(C(C)(C)C)=C2)cc1OC`, the AC50 was 5.9 µM.

In the case of `CCC1CCCCN1S(=O)(=O)c1ccc(NC(=O)c2nc(S(C)(=O)=O)ncc2Cl)cc1` (configuration not stated), the AC50 was > 35 µM (inactive).

As for `CC(C)(C)C1CCc2onc(C(=O)Nc3cccc(O)c3)c2C1` (configuration not stated), the AC50 is > 35 µM (inactive).

Consider `CCS(=O)(=O)c1ncc(Cl)c(C(=O)Nc2ccccc2OC)n1`, for which the AC50 is > 35 µM (inactive).

For the compound `Cc1ccc(NC(=O)CSc2nc3nc(C)c(Br)cc3[nH]2)cc1F`, the AC50 was > 35 µM (inactive).

As to `CC(=O)Nc1ncnc2c1c(-c1ccc(Cl)cc1)nn2C(C)(C)C`, the AC50 was > 35 µM (inactive).

Consider `CCc1nn(-c2cc(Oc3cccc4ccccc34)nc(-c3ccccc3)n2)c(N)c1C#N`, for which the AC50 is > 35 µM (inactive).

Regarding `Cc1c(C=O)c(C=O)c(C)n1Cc1ccccc1`, the AC50 is > 35 µM (inactive).

For the compound `CC1=NNC(=O)/C1=C\c1cn(-c2ccccc2)nc1-c1cccs1`, the AC50 is > 35 µM (inactive).

`Cc1cccc(Nc2nc(N)c([N+](=O)[O-])c(N3CCCC(C)C3)n2)c1` (configuration not stated): the AC50 is > 35 µM (inactive).

On to `Cc1ccc(S(=O)(=O)c2nnn3c2nc(Nc2cccc(C)c2)c2ccccc23)cc1`, for which the AC50 is > 35 µM (inactive).

As to `COc1ccc(C[C@H]2NC[C@H](O)[C@H]2OC(C)=O)cc1`, the AC50 was 1.09 µM.

With `COCc1cc(C)nc(SCC(=O)Nc2nc(C)cs2)c1C#N`, the AC50 was > 35 µM (inactive).

Consider `COc1cc(/C=C(/C#N)c2nc3ccccc3[nH]2)ccc1OCC(=O)Nc1ccccc1C`, for which the half-maximal activity concentration (AC50) was 3.01 µM.

As to `COc1ccc(NC(=O)CSc2nc3ccc(Nc4nc(N5CCOCC5)nc(N5CCOCC5)n4)cc3s2)cc1`, the AC50 was > 35 µM (inactive).

Take `COc1ccc(N(C(=O)CCl)C(C(=O)NCCc2ccccc2)c2cccs2)cc1Cl` (configuration not stated): the AC50 was > 35 µM (inactive).

Turning to `CC1CC(C)CN(C(=O)c2ccc(-c3ccc([N+](=O)[O-])cc3)o2)C1` (configuration not stated), the AC50 was > 35 µM (inactive).

Consider `Cc1ccc(C(=O)/C=C\C(=O)c2ccc(C)cc2)cc1`, for which the AC50 is > 35 µM (inactive).

Take `O=C(Nc1ccc2oc(-c3ccccc3Cl)nc2c1)c1cncc(Br)c1`: the AC50 was > 35 µM (inactive).

As to `Cc1ccc(C2(c3ccc(C)cc3)CC2C(=O)Nc2ccc([N+](=O)[O-])cc2O)cc1` (configuration not stated), the AC50 is > 35 µM (inactive).

For the compound `O=C1C2C3C=CC(CO)(O3)C2C(=O)N1c1ccc(-c2ccccc2)cc1` (configuration not stated), the AC50 is > 35 µM (inactive).

Turning to `CCc1ccccc1NC(=O)C(CC)Sc1nc2cc3c(cc2c(=O)n1Cc1ccco1)OCO3` (configuration not stated), the AC50 was > 35 µM (inactive).

For `CCOC(=O)c1c(C)oc2c1c(CN1CCN(C(=O)OCC)CC1)c(O)c1ccccc12`, the AC50 was 26.3 µM.

`O=C(COc1ccccc1[N+](=O)[O-])Nc1ccc(NC(=O)c2cc3ccccc3o2)cc1`: the AC50 was 9.07 µM.

Take `COc1ccc(OC)c(NC(=O)c2cc(-c3cc(C)ccc3O)n[nH]2)c1`: the AC50 is > 35 µM (inactive).

Take `COc1cc(NC(=O)c2cccc(C)c2)ccc1NC(=O)c1cc2ccccc2o1`: the AC50 was > 35 µM (inactive).

For the compound `COc1cc(C(=O)Nc2cc3c(cc2N2CCCCC2)n(C)c(=O)n3C)cc(OC)c1OC`, the AC50 was > 35 µM (inactive).

On to `COc1cc(NC(=O)c2ccc(Cl)cc2Cl)ccc1-c1cc2ccccc2oc1=O`, for which the AC50 was > 35 µM (inactive).

In the case of `O=C(NC[C@H]1CCCO1)c1cccc2c1C(=O)c1ccc(-c3ccc(F)cc3OCc3ccccc3)cc1S2(=O)=O`, the AC50 was > 35 µM (inactive).

On to `CCC(Sc1nc2cc3c(cc2c(=O)n1Cc1ccco1)OCO3)C(=O)Nc1cccc(OC)c1` (configuration not stated), for which the AC50 is > 35 µM (inactive).

Turning to `CC(C)(C)c1ccc(C(=O)Nc2ccc(O)c3c(=O)cc(-c4cccc(Cl)c4)oc23)cc1`, the AC50 was > 35 µM (inactive).

`Cc1nn(-c2ccccc2)c(C)c1/C=N/NC(=O)CSc1nc2ccccc2c(=O)n1-c1ccc(Br)cc1`: the AC50 is > 35 µM (inactive).

On to `COc1ccc2c(c1)[nH]c1c(=O)n(/N=C/C3C(C)C=C(C)CC3C)c(=O)[nH]c12` (configuration not stated), for which the AC50 is > 35 µM (inactive).

Regarding `COc1ccc(Cn2c(SCc3ccc(C)cc3)nc3cc(OC)c(OC)cc3c2=N)cc1Cl`, the AC50 was 27.1 µM.

In the case of `Cc1ccc(N(Cc2cc(=O)[nH]c3ccccc23)C(=O)CCl)cc1`, the AC50 was > 35 µM (inactive).

As to `COc1ccccc1C(=O)Nc1ccnn1C1CCN(Cc2cn(C)c3ccccc23)CC1`, the AC50 was > 35 µM (inactive).

For `CC(=O)Nc1sc(N/N=C\c2cccc(Cl)c2)nc1-c1cccs1`, the AC50 is > 35 µM (inactive).

As to `Oc1ccc(/C=N/N2CCN(C3c4ccccc4-c4ccccc43)CC2)cc1O`, the AC50 is > 35 µM (inactive).

As for `Cc1ccc(C#N)c(SCC(=O)Nc2nccs2)n1`, the AC50 is > 35 µM (inactive).

Consider `N#C/C(=C\c1ccc(OCc2ccccc2)cc1)C(=O)Nc1nc2c(s1)CCN(Cc1ccccc1)C2`, for which the AC50 is > 35 µM (inactive).

Turning to `Cc1cc(NC(=O)CSc2nc3cc(Cl)ccc3c(=O)n2Cc2ccco2)no1`, the AC50 was > 35 µM (inactive).

In the case of `COc1cc2ncnc(NCc3ccc(F)cc3)c2cc1OC`, the AC50 was > 35 µM (inactive).

Turning to `CCc1nnc(NC(=O)c2nc(S(=O)(=O)Cc3ccccc3)ncc2Cl)s1`, the AC50 was > 35 µM (inactive).

Consider `CC(C)CCN(C(=O)Cc1ccc(Cl)c(Cl)c1)c1c(N)n(Cc2ccccc2)c(=O)[nH]c1=O`, for which the AC50 was 24.3 µM.

For the compound `Cc1cccc(NC(=O)/C(C#N)=C/c2cn(CC(=O)NCc3ccco3)c3ccccc23)c1`, the AC50 is > 35 µM (inactive).

Take `CCOCCCNC(=O)c1ccc2c(c1)N=C(CC)c1cc(Br)ccc1S2`: the AC50 was > 35 µM (inactive).

In the case of `CC(=O)OC(C)(C)/C=C/C(=O)C(C)(O)C1[C@H](O)C[C@@]2(C)C3CC=C4C(CC[C@@H](O)C4(C)C)[C@]3(CO)C(=O)C[C@]12C` (some centres not stated), the AC50 is > 35 µM (inactive).

Regarding `O=C(Nc1ccc2oc(-c3ccccc3)nc2c1)c1ccccc1F`, the AC50 is > 35 µM (inactive).

On to `CN(C)C/C=C(\c1ccc(Br)cc1)c1cccnc1`, for which the AC50 was > 35 µM (inactive).

On to `CCOC(=O)/C(=C\c1cccnc1)C(=O)c1cc(C(C)=O)c(Nc2ccccc2)s1`, for which the AC50 is > 35 µM (inactive).

Regarding `CC(C)(C)c1ccc2c(c1)OC(C(=O)N/N=C\c1ccc[nH]1)CO2` (configuration not stated), the AC50 was > 35 µM (inactive).

For the compound `CC(C)c1cccc(-c2ccc3c(c2)S(=O)(=O)c2cccc(C(=O)NC4CCCC4)c2C3=O)c1`, the AC50 is > 35 µM (inactive).

Consider `COc1cc(-c2cc(-c3ccccc3)nc(SCC(=O)Nc3nccs3)c2C#N)cc(OC)c1OC`, for which the AC50 was > 35 µM (inactive).

As for `CCCc1ccc(OCc2ccc(C(=O)N/N=C/c3cccc([N+](=O)[O-])c3)o2)c(OC)c1`, the AC50 is 7.31 µM.
